This is an account of results in ChEMBL document CHEMBL1212823, “m-Azipropofol (AziPm) a photoactive analogue of the intravenous general anesthetic propofol” (J Med Chem, 2010).

Values after ≈ are worked out from the molar mass of the structure shown. Active and inactive are the calls of the source. No cut-off for these calls is given here.

The target in data set [1] is T1, GABA-A receptor; alpha-1/beta-2/gamma-2 (Rattus norvegicus) (UniProt P18508+P62813+P63138). Kind of data set: Activation of rat alpha-1-beta-2-gamma-2L expressed in HEK293 cells at 30 uM by electrophysiological assay. Type of data set: cell-based.
A short description of data set [2]: Solubility of the compound in water. Type of data set: physicochemical. Put shortly: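 Extinction coefficient of the 368 nm diazirine band determined in methanol at known concentration; maximal concentration in distilled water then calculated from UV absorbance using that coefficient.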
Data set [3] in a line: Chemical stability of the compound assessed as half life in presence of UV irradiation. Type of data set: physicochemical. The essentials: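 A 160 μM solution in distilled water in a 1 cm quartz cuvette was irradiated at 350 nm for 30 min. UV spectra were taken every 3 min to follow loss of the diazirine peak (368 nm); t1/2 reported with 95% CI.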
Data set [4] deals with Xenopus laevis. Description: Anesthetic effect on Xenopus laevis tadpole assessed as loss of startle reflex after 30 mins. Type of data set: functional, organism-based. To be noted: 0.5 h. Put shortly: (§1)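 Xenopus tadpoles in groups of 10, in 30 mL pond water containing a range of compound concentrations, incubated 30 min to equilibrate. Water was then replaced with fresh pond water and recovery followed over 24 h.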

Data set [5] has as its system Xenopus laevis. Description: Anesthetic effect on Xenopus laevis tadpole assessed as loss of spontaneous motion measured for 30 seconds after 30 mins. Particulars: 0.5 h. Type of data set: functional, organism-based. Put shortly: as §1
The species named for data set [6] is Equus caballus. Kind of data set: Binding affinity to horse spleen apoferritin by isothermal titration calorimetry. Put shortly: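 Sequential titrations were linked and corrected with ligand-into-buffer, buffer-into-protein and buffer-into-buffer controls. Heats were fitted to a single binding-site class, Hill slope fixed at 1; mean with 95% CI.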
The species entered for data set [7] is Equus caballus. Kind of data set: Binding affinity to horse spleen apoferritin using 1-AMA by fluorescence competition assay. Put shortly:
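HSAF 7 μM with 7 μM 1-aminoanthracene in pH 7.4 PBS, titrated with compound 0–110 μM. Excitation 380 nm, emission 400–800 nm, baseline-corrected. Variable-slope Hill fit gave IC50 and Hill slope; KD obtained by Cheng–Prusoff correction for the 1-AMA competitor.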

Data set [8] concerns the target T1, GABA-A receptor; alpha-1/beta-2/gamma-2 (Rattus norvegicus). Kind of data set: Activation of rat alpha-1-beta-2-gamma-2L expressed in HEK293 cells assessed as potentiation of GABA-induced current at 0.3 to 3 uM by electrophysiological assay relative to control. Type of data set: cell-based.
Data set [9] is described as follows: Binding affinity to horse spleen apoferritin using 1-AMA by fluorescence competition method.

Regarding `CC(C)c1ccc(C2(C(F)(F)F)N=N2)cc1O`, the outcome in data set [1] was inactive. Further, in [2], the concentration in solution (solubility) was 185 µM (≈ 45.2 µg/mL). Further, the half-life in data set [3] worked out at 34 min. Besides, the EC50 in data set [4] was found to be 3100 nM; in data set [5], 1100 nM. In addition, the Activity came out at 21 µM in [6] and 23 µM in data set [7]. For the same molecule, the fold change (FC) in [8] worked out at 1.7. This molecule also had a Kd in [9] of 19000 nM.
With `CC(C)c1cccc(C(C)C)c1O` [PROPOFOL], the result in [1] was Active. In addition, the figures for the EC50 in data set [4] and in data set [5] were 2800 nM and 1100 nM, respectively. Further, the Activity came to 4.8 µM in data set [6] and 12 µM in [7]. Moreover, the fold change (FC) in [8] came to 9.3. This molecule also registered a Kd in data set [9] of 10000 nM.
